Measurements as given in ChEMBL document CHEMBL1156684, “Non-nucleoside HIV-1 reverse transcriptase inhibitors. Part 11: structural modulations of diaryltriazines with potent anti-HIV activity” (Eur J Med Chem, 2008).

Experiments:
[1] = test system: Human immunodeficiency virus 2; experiment: Antiviral activity against HIV2 ROD in human MT4 cells assessed as inhibition of viral replication by MTT assay; format: functional, organism-based; conditions: Human immunodeficiency virus 2, ROD
Method in brief: (§1)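 MT-4 cells at 1 × 10⁵ cells/ml infected with HIV at multiplicity of infection 0.02 (virus stocks titrated in MT-4 cells as CCID₅₀), then plated immediately with serial compound dilutions (DMSO stocks at 50 mM or higher). Viable cells counted by MTT after 4 days at 37 °C. IC₅₀ is the concentration protecting 50% of cells from viral cytopathogenicity.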

[2] = Selectivity index, ratio of CC50 for human MT4 cells to IC50 for HIV1 3B; format: functional
Method in brief: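 Ratio CC₅₀/IC₅₀. CC₅₀ is from MTT viability of MT-4 cells and IC₅₀ from MTT protection of HIV-infected MT-4 cells (MOI 0.02), both after 4 days at 37 °C.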

[3] = test system: Human immunodeficiency virus 1; experiment: Antiviral activity against HIV 3B in human MT4 cells assessed as inhibition of viral replication by MTT assay; format: functional, organism-based; conditions: Human immunodeficiency virus 1, 3B; method in brief: as §1
[4] = Cytotoxicity against human MT4 cells after 4 days by MTT assay; format: cell-based
Method in brief: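 Uninfected MT-4 cells exposed to graded compound concentrations (DMSO stocks at 50 mM or higher) for 4 days at 37 °C. Viability read by MTT. CC₅₀ is the concentration reducing MT-4 cell viability by 50%.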

| SMILES | IC50 [1] [µM] | Ratio CC50/IC50 [2] | IC50 [3] [µM] | CC50 at 96 h [4] [µM] |
| --- | --- | --- | --- | --- |
| CCCNc1nc(Nc2ccc(C#N)cc2)nc(Oc2ccc3cc(Br)ccc3c2Br)n1 | 6.59 | 524 | 0.256 | 134 |
| CC(C)Nc1nc(Nc2ccc(C#N)cc2)nc(Oc2ccc3cc(Br)ccc3c2Br)n1 | 9.71 | >302 | 0.693 | ≥ 209 |
| CC(C)Nc1nc(Nc2ccc(C#N)cc2)nc(Oc2ccc3ccccc3c2Br)n1 | > 41.5 | 39 | 1.06 | 41.5 |
| CCNc1nc(Nc2ccc(C#N)cc2)nc(Oc2ccc3cc(Br)ccc3c2Br)n1 | > 74.5 | 477 | 0.156 | 74.4 |
| CNc1nc(Nc2ccc(C#N)cc2)nc(Oc2cccc3ccccc23)n1 | > 30.3 | 163 | 0.186 | 30.3 |
| N#Cc1ccc(Nc2nc(N)nc(Oc3cccc4ccccc34)n2)cc1 | > 39.1 | 364 | 0.107 | 39.1 |
| CCCNc1nc(Nc2ccc(C#N)cc2)nc(Oc2cccc3ccccc23)n1 | > 73.2 | 11 | 2.7 | 29.5 |
| N#Cc1ccc(Nc2nc(N)nc(Oc3ccc4ccccc4c3)n2)cc1 | ≥ 11.5 | 471 | 0.09 | 42.2 |
| CCCNc1nc(Nc2ccc(C#N)cc2)nc(Oc2ccc3ccccc3c2Br)n1 | ≥ 58.3 | >1294 | 0.203 | > 263 |
| CNc1nc(Nc2ccc(C#N)cc2)nc(Oc2ccc3ccccc3c2Cl)n1 | > 171 | 14412 | 0.0118 | 171 |
| N#Cc1ccc(Nc2nc(N)nc(Oc3ccc4ccccc4c3Cl)n2)cc1 | ≥ 5.3 | 2872 | 0.0287 | – |
| N#Cc1ccc(Nc2nc(N=[N+]=[N-])nc(Oc3ccc4ccccc4c3Cl)n2)cc1 | 6.17 | 4270 | 0.06 | 256 |
| CCNc1nc(Nc2ccc(C#N)cc2)nc(Oc2ccc3ccccc3c2Cl)n1 | 16 | 1642 | 0.114 | 188 |
| CNc1nc(Nc2ccc(C#N)cc2)nc(Oc2ccc3cc(Br)ccc3c2)n1 | > 194 | 685 | 0.284 | 194 |
| CNc1nc(Nc2ccc(C#N)cc2)nc(Oc2ccc3ccccc3c2Br)n1 | ≥ 28.2 | 15400 | 0.0093 | 143 |
| CCCNc1nc(Nc2ccc(C#N)cc2)nc(Oc2ccc3ccccc3c2Cl)n1 | ≥ 43.6 | >1547 | 0.187 | > 290 |
| N#Cc1ccc(Nc2nc(N)nc(Oc3ccc4cc(Br)ccc4c3Br)n2)cc1 | 10.5 | 12475 | 0.0195 | 244 |
| N#Cc1ccc(Nc2nc(N)nc(Oc3ccc(Cl)c4ccccc34)n2)cc1 | ≥ 12.6 | 3775 | 0.062 | 237 |
| CCNc1nc(Nc2ccc(C#N)cc2)nc(Oc2ccc(Cl)c3ccccc23)n1 | > 208 | 285 | 0.733 | 208 |
| CCCNc1nc(Nc2ccc(C#N)cc2)nc(Oc2ccc(Cl)c3ccccc23)n1 | 45.6 | 111 | 1.63 | 182 |
| CNc1nc(Nc2ccc(C#N)cc2)nc(Oc2ccc3ccccc3c2)n1 | > 251 | 968 | 0.26 | 250 |
| CNc1nc(Nc2ccc(C#N)cc2)nc(Oc2ccc(Cl)c3ccccc23)n1 | > 197 | 2111 | 0.093 | 197 |
| N#Cc1ccc(Nc2nc(N)nc(Oc3ccc4ccccc4c3Br)n2)cc1 | 20.2 | 14094 | 0.0094 | 133 |
| N#Cc1ccc(Nc2nc(N)nc(Oc3ccc4cc(Br)ccc4c3)n2)cc1 | 19.7 | 3019 | 0.0808 | 243 |
| CNc1nc(Nc2ccc(C#N)cc2)nc(Oc2ccc3cc(Br)ccc3c2Br)n1 | > 91.9 | 5018 | 0.0184 | 92.8 |
| O=c1[nH]cnc2c1ncn2[C@H]1CC[C@@H](CO)O1 [DIDANOSINE] | – | >=98 | – | ≥ 529 |
| Cc1ccnc2c1NC(=O)c1cccnc1N2C1CC1 [NEVIRAPINE] | – | >800 | – | > 200 |
